One block for each molecule: values may come before it.
What was measured:
Assay type in all cases: ADME
[1] = molecular target: T1, UDP-glucuronosyltransferase 2B17 (Homo sapiens, UniProt O75795); assay: Drug metabolism assessed as recombinant human C-terminal His-tagged UGT2B17-mediated 13-epiestradiol-3-glucuronide formation at 200 uM after 15 to 60 mins by HPLC analysis in presence of UDPGA; settings: recombinant enzyme
T1 sequence (O75795 whole entry): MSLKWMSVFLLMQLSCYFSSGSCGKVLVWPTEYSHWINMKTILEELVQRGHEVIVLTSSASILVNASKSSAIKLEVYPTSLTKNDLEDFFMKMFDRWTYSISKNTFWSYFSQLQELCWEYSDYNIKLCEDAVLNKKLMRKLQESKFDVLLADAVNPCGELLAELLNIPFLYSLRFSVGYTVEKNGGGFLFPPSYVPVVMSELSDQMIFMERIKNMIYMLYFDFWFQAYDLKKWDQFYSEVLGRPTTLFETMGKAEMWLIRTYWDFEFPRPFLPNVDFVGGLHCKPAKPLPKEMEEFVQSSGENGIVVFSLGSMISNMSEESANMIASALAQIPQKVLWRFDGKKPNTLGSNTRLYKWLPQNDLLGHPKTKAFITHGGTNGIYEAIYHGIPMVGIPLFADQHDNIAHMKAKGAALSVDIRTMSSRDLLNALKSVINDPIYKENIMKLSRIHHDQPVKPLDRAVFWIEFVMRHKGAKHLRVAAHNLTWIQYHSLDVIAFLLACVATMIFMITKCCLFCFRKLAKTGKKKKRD
Method in brief: (§1)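 Screening at a single substrate concentration of 200 μM, in triplicate. The reaction used 5 or 50 µg of UGT-enriched insect cell membranes in 50 mM phosphate pH 7.4 with 10 mM MgCl₂ and 5 mM UDPGA, 10% final DMSO. Incubation was 15–60 min at 37°C. Perchloric acid stopped the reaction and supernatants were analysed by HPLC. Controls lacked UDPGA. Rates were normalized to relative UGT expression level.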

[2] = molecular target: T2, UDP-glucuronosyltransferase 2B4 (Homo sapiens, UniProt P06133); assay: Drug metabolism assessed as recombinant human C-terminal His-tagged UGT2B4-mediated 13-epiestradiol-17-glucuronide formation at 200 uM after 15 to 60 mins by HPLC analysis in presence of UDPGA; settings: recombinant enzyme; method in brief: as §1
T2 sequence (P06133 whole entry): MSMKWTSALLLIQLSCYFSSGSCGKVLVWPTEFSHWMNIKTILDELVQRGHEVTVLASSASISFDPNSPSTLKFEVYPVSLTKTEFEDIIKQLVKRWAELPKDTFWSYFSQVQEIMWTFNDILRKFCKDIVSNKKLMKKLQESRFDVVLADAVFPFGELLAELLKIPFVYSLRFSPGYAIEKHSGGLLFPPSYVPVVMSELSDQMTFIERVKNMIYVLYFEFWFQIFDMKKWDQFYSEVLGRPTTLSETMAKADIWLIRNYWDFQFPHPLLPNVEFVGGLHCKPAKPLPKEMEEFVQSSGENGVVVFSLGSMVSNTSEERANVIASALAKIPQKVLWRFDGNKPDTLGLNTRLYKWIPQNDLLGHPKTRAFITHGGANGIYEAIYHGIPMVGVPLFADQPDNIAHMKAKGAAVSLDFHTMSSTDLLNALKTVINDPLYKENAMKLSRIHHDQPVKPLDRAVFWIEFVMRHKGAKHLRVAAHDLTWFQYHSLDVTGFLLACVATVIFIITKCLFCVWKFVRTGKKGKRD

[3] = molecular target: T1, UDP-glucuronosyltransferase 2B17; assay: Drug metabolism assessed as recombinant human C-terminal His-tagged UGT2B17-mediated 16-epiestriol-17-glucuronide formation at 5 mg after 5 hrs by NMR spectroscopic analysis in presence of UDPGA
[4] = molecular target: T3, UDP-glucuronosyltransferase 2A1 (Homo sapiens, UniProt P0DTE4); assay: Drug metabolism assessed as recombinant human C-terminal His-tagged UGT2A1-mediated 16-epiestriol-16-glucuronide formation after 15 to 60 mins by Michaelis-Menten equation analysis in presence of UDPGA; settings: recombinant enzyme
T3 sequence (P0DTE4 whole entry): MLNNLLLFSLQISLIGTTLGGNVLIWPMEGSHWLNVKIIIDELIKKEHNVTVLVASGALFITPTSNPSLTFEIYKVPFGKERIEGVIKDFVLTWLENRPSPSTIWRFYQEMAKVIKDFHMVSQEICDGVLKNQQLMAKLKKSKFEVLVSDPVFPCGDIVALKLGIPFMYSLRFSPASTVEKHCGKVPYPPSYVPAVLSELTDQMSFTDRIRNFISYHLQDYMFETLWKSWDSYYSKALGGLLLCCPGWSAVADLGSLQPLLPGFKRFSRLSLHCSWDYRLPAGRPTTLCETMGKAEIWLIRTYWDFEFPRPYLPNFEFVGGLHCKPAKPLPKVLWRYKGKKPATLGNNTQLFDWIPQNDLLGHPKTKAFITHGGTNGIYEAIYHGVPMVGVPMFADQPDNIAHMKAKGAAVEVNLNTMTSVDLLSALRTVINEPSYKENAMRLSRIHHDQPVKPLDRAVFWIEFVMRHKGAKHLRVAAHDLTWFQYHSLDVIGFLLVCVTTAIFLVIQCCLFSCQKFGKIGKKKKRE

[5] = Drug metabolism in human intestine microsomes assessed as estriol-17-glucuronide formation after 15 to 60 mins by Michaelis-Menten equation analysis in presence of UDPGA
Method in brief: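 Pooled human intestine microsomes (6 donors), 0.5 or 10 µg, with alamethicin at 5% of total protein. Incubated with 50 mM phosphate pH 7.4, 10 mM MgCl₂, 5 mM UDPGA and 10% DMSO for 15–60 min at 37°C. Each glucuronide regioisomer quantified by HPLC, in triplicate, with substrate consumption at or below 10%.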

[6] = molecular target: T4, UDP-glucuronosyltransferase 1A4 (Homo sapiens, UniProt P22310); assay: Drug metabolism assessed as recombinant human C-terminal His-tagged UGT1A4-mediated estriol-16-glucuronide formation after 15 to 60 mins by Michaelis-Menten equation analysis in presence of UDPGA; settings: recombinant enzyme
T4 sequence (P22310 whole entry): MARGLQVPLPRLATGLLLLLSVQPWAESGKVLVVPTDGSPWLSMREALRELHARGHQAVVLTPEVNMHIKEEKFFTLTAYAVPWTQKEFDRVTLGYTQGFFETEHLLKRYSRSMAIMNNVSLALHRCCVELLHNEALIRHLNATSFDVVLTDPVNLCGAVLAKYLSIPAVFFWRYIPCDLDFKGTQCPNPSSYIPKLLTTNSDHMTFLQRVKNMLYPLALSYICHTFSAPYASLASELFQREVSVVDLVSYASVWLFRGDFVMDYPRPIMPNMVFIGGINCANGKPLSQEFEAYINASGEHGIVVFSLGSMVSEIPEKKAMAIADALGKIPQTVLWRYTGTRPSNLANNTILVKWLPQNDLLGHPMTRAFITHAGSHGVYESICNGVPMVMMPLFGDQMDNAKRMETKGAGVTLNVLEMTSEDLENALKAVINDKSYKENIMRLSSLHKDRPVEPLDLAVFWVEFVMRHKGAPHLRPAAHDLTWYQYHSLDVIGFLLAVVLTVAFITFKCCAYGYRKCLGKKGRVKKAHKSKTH

Drug metabolism [1]: metabolite_detected | Drug metabolism [2]: metabolite_detected
SMILES: C[C@@]12CC[C@@H]3c4ccc(O)cc4CC[C@H]3[C@@H]1CC[C@@H]2O

Drug metabolism [3]: metabolite_detected | Drug metabolism [4]: 260 pmol/min/mg
SMILES: C[C@]12CC[C@@H]3c4ccc(O)cc4CC[C@H]3[C@@H]1C[C@H](O)[C@@H]2O [EPIESTRIOL]

Km [5]: 1.12 mM | Vmax [5]: 2095 pmol/min/mg | Drug metabolism [6]: 4 pmol/min/mg
SMILES: C[C@]12CC[C@@H]3c4ccc(O)cc4CC[C@H]3[C@@H]1C[C@@H](O)[C@@H]2O [ESTRIOL]

Source: ChEMBL document CHEMBL3525985, “Regiospecificity and stereospecificity of human UDP-glucuronosyltransferases in the glucuronidation of estriol, 16-epiestriol, 17-epiestriol, and 13-epiestradiol” (Drug Metab Dispos, 2013)
